Measurements reported in ChEMBL document CHEMBL3526142, “Biotransformation of a novel antimitotic agent, I-387, by mouse, rat, dog, monkey, and human liver microsomes and in vivo pharmacokinetics in mice” (Drug Metab Dispos, 2011).

What was measured:
[1] = Tmax in ICR mouse at 1 mg/kg, po by LC-MS/MS analysis; format: ADME, organism-based; set-up: dose 1 mg/kg, route oral; conditions: in vivo
Outline: (§1)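 Male ICR mice (5–6 weeks, 20–25 g) dosed by gavage in 10% DMSO in PEG300. Three to four mice per time point were euthanized under isoflurane and blood taken from the posterior vena cava. Plasma was acetonitrile-precipitated and analysed by LC-MS/MS (MRM m/z 388.2→192). Tmax read by visual inspection. F = (AUC_oral × dose_iv)/(AUC_iv × dose_oral), with AUC_inf by trapezoidal rule; n = 3/dose group.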

[2] = AUC (infinity) in ICR mouse at 1 mg/kg, po via gavage by LC-MS/MS analysis; format: ADME, organism-based; set-up: time infinity, dose 1 mg/kg, route oral; conditions: plasma
Outline: (§2)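 Male ICR mice (5–6 weeks, 20–25 g), single doses of 1, 5 or 15 mg/kg in 10% DMSO/PEG300, given iv by tail vein, ip, or orally by gavage. Three to four mice per time point, euthanized under isoflurane, blood drawn from posterior vena cava. Plasma protein precipitated with acetonitrile containing internal standard, then LC-MS/MS (MRM m/z 388.2→192). Noncompartmental analysis of mean concentration-time data, AUCinf by trapezoidal rule with extrapolation, CL = dose/AUCinf, Cmax read from the curve. F = (AUCnon-iv × dose iv)/(AUCiv × dose non-iv). n = 3 per dose group.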

[3] = system: Liver microsome; assay: Drug metabolism in rat liver microsomes assessed as (3-(1H-indol-2-yl)phenyl)(3,4,5-trimethoxyphenyl)methanol formation at 0.5 uM after 2 hrs by LC-MS/MS analysis in presence of 3 mM NADPH; format: ADME
Outline: (§3)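 Pooled liver microsomes (1 mg/ml protein) incubated with 0.5 µM substrate and 3 mM NADPH in 65 mM potassium phosphate, pH 7.4, 1% methanol, at 37°C for 2 h. Stopped with ice-cold acetonitrile containing internal standard, centrifuged. Supernatant analysed by LC-MS/MS on a C18 column, 15-min gradient, with product ion scans for metabolite identification.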

[4] = Cmax in ICR mouse at 5 mg/kg, ip by LC-MS/MS analysis; format: ADME, organism-based; set-up: dose 5 mg/kg, route intraperitoneal; conditions: in vivo; outline: as §2
[5] = Drug metabolism in monkey liver microsomes assessed as (3-(1H-indol-2-yl)phenyl)(3,4,5-trimethoxyphenyl)methanol formation at 0.5 uM after 2 hrs by LC-MS/MS analysis in presence of 3 mM NADPH; format: ADME, Macaca mulatta; conditions: rhesus monkey; outline: as §3
[6] = Mean residence time (infinity) in ICR mouse at 15 mg/kg, ip by LC-MS/MS analysis; format: ADME, organism-based; set-up: dose 15 mg/kg, route intraperitoneal; conditions: in vivo; outline: as §2
[7] = Mean residence time (infinity) in ICR mouse at 15 mg/kg, po via gavage by LC-MS/MS analysis; format: ADME, organism-based; set-up: dose 15 mg/kg, route oral; conditions: in vivo; outline: as §2
[8] = AUC (infinity) in ICR mouse at 15 mg/kg, po via gavage by LC-MS/MS analysis; format: ADME, organism-based; set-up: time infinity, dose 15 mg/kg, route oral; conditions: plasma; outline: as §2
[9] = Metabolic stability in human liver microsomes assessed as half life during phase 1 and 2 at 0.5 uM by LC-MS/MS analysis in presence of 3 mM NADPH and 5 mM UDPGA; conditions: read-out: alphat1/2
[10] = Bioavailability in ICR mouse at 5 mg/kg, ip by LC-MS/MS analysis; format: ADME, organism-based; conditions: in vivo; outline: as §2
[11] = system: Liver microsome; assay: Drug level in dog liver microsomes assessed as compound retention time treated with 0.5 uM I-387 after 2 hrs by LC-MS/MS analysis; format: ADME, Canis lupus familiaris; outline: as §3
[12] = Cmax in ICR mouse at 5 mg/kg, po via gavage by LC-MS/MS analysis; format: ADME, organism-based; set-up: dose 5 mg/kg, route oral; conditions: in vivo; outline: as §2
[13] = Clearance in ICR mouse at 1 mg/kg, iv by LC-MS/MS analysis; format: ADME, organism-based; set-up: dose 1 mg/kg, route intravenous; conditions: in vivo; outline: as §2
[14] = Oral bioavailability in ICR mouse at 5 mg/kg via gavage after 30 mins by LC-MS/MS analysis; format: ADME, organism-based; conditions: in vivo; outline: as §1
[15] = Clearance in ICR mouse at 5 mg/kg, iv by LC-MS/MS analysis; format: ADME, organism-based; set-up: dose 5 mg/kg, route intravenous; conditions: in vivo; outline: as §2
[16] = Bioavailability in ICR mouse at 1 mg/kg, ip by LC-MS/MS analysis; format: ADME, organism-based; conditions: in vivo; outline: as §2
[17] = Mean residence time (infinity) in ICR mouse at 5 mg/kg, ip by LC-MS/MS analysis; format: ADME, organism-based; set-up: dose 5 mg/kg, route intraperitoneal; conditions: in vivo; outline: as §2
[18] = Mean residence time (infinity) in ICR mouse at 15 mg/kg, iv by LC-MS/MS analysis; format: ADME, organism-based; set-up: dose 15 mg/kg, route intravenous; conditions: in vivo; outline: as §2
[19] = AUC (infinity) in ICR mouse at 15 mg/kg, ip by LC-MS/MS analysis; format: ADME, organism-based; set-up: time infinity, dose 15 mg/kg, route intraperitoneal; conditions: plasma; outline: as §2
[20] = AUC (infinity) in ICR mouse at 15 mg/kg, iv by LC-MS/MS analysis; format: ADME, organism-based; set-up: time infinity, dose 15 mg/kg, route intravenous; conditions: plasma; outline: as §2
[21] = Oral bioavailability in ICR mouse at 1 mg/kg via gavage after 30 mins by LC-MS/MS analysis; format: ADME, organism-based; conditions: in vivo; outline: as §1
[22] = Metabolic stability in monkey liver microsomes assessed as half life during phase 1 and 2 at 0.5 uM by LC-MS/MS analysis in presence of 3 mM NADPH and […] UDPGA; format: ADME, Macaca mulatta; conditions: rhesus monkey, read-out: alphat1/2
[23] = Volume of distribution at steady state in ICR mouse at 15 mg/kg, iv by LC-MS/MS analysis; format: ADME, organism-based; set-up: dose 15 mg/kg, route intravenous; conditions: in vivo, read-out: Vdss
Outline: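 Tail-vein injection in male ICR mice (5–6 weeks), vehicle 10% DMSO in PEG300. Serial terminal sampling of 3–4 mice per time point, with posterior vena cava blood. Plasma was acetonitrile-precipitated and measured by LC-MS/MS. Noncompartmental analysis of mean data: t1/2 = ln2/λz, CL = dose/AUC_inf, Vd_ss = CL × MRT_inf; n = 3/dose group.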

[24] = Mean residence time (infinity) in ICR mouse at 1 mg/kg, po via gavage by LC-MS/MS analysis; format: ADME, organism-based; set-up: dose 1 mg/kg, route oral; conditions: in vivo; outline: as §2
[25] = Plasma concentration in ICR mouse at 15 mg/kg, ip measured for 30 hrs by LC-MS/MS analysis; format: ADME, organism-based; set-up: dose 15 mg/kg, route intraperitoneal
Outline: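 Male ICR mice given 15 mg/kg intraperitoneally in 10% DMSO/PEG300. Plasma from 3–4 mice per time point was collected via the posterior vena cava, protein-precipitated with acetonitrile plus internal standard, and quantified by LC-MS/MS (MRM m/z 388.2→192).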

[26] = Tmax in ICR mouse at 15 mg/kg, po by LC-MS/MS analysis; format: ADME, organism-based; set-up: dose 15 mg/kg, route oral; conditions: in vivo; outline: as §1
[27] = Mean residence time (infinity) in ICR mouse at 1 mg/kg, ip by LC-MS/MS analysis; format: ADME, organism-based; set-up: dose 1 mg/kg, route intraperitoneal; conditions: in vivo; outline: as §2

Tmax [1]: 0.5 h
AUC(0-inf) [2]: 148 ng·h/mL
Drug metabolism [3]: metabolite_detected
Cmax [4]: 1440 ng/mL
Drug metabolism [5]: metabolite_detected
MRT inf [6]: 7 h
MRT inf [7]: 8.9 h
AUC(0-inf) [8]: 1070 ng·h/mL
half-life at 0.5 µM [9]: 0.5 h
bioavailability [10]: 95%
Retention_time [11]: 11.3 min
Cmax [12]: 100 ng/mL
clearance [13]: 27 mL/min/kg
bioavailability [14]: 13%
clearance [15]: 22 mL/min/kg
bioavailability [16]: 65%
MRT inf [17]: 5.5 h
MRT inf [18]: 8.8 h
AUC(0-inf) [19]: 12600 ng·h/mL
AUC(0-inf) [20]: 13400 ng·h/mL
bioavailability [21]: 24%
half-life at 0.5 µM [22]: 0.183 h
Vd [23]: 9.8 L/kg
MRT inf [24]: 9 h
concentration at 30 h [25]: > 71 ng/mL
Tmax [26]: 0.5 h
MRT inf [27]: 6.4 h
Compound: COc1cc(C(=O)c2cccc(-c3cc4ccccc4[nH]3)c2)cc(OC)c1OC
